# Most compounds without a hit are left out; they make up all but 3.8% or so of the library.
# V-ATPase pHluor: alters yeast V-ATPase proton transport; 0.37% of 350,000 active; response, % at 10 µM; S. cerevisiae, pHLuorin cytosolic pH fluorescence; AID 504577; in the data active = response mostly above about 7.3%, no sharp cut-off; inactive = mostly below about 5.4%; note: actives read high
# Granule exo inh: blocks lytic granule exocytosis; 0.66% of 360,000 active; inhibition, % at 10 µM; AID 651702; TALL-104 LAMP-1 surface exposure, flow cytometry; cells stimulated with thapsigargin and PMA;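 active = inhibition above about 55%, limit read from the data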
# MPTP block: blocks calcium-induced mitochondrial swelling | isolated mouse mitochondria, Ca2+ swelling absorbance, 30 min | inhibition, % at 10 µM | 1.4% of 360,000 active;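 active = inhibition of 50% or more, scaled per plate between neutral and stimulator controls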
# B2AR ag: activates human beta-2 adrenergic receptor causing internalization | response, % (test concentration not listed) | 0.43% of 340,000 active | AID 504454 | Am2.2-beta2AR cells, FAP receptor internalization, flow cytometry | P07550;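 active = response above a set limit, near 3 SD of response in nonfluorescent compounds, cut at about 42% in these data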
# Target sequence (P07550 whole entry, looked up): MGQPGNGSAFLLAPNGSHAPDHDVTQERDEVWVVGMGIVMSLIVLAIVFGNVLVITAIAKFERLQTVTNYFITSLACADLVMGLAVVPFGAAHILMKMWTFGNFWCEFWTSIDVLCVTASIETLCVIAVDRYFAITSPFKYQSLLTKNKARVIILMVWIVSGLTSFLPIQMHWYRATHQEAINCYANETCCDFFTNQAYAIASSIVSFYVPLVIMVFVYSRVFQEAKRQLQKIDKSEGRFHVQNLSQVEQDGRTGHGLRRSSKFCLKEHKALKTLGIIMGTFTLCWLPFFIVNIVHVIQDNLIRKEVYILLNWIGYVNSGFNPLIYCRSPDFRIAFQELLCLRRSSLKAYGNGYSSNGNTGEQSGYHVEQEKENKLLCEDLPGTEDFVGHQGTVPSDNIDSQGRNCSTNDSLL
# rCAG binder: binds r(CAG) RNA repeats | r(CAG) RNA repeat, TO-PRO-1 dye displacement fluorescence | inhibition, % at 3 µM | 1.3% of 370,000 active;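 active = inhibition above the plate cutoff, the mean of all test compounds on that plate plus 3 SD, cut at about 35% in these data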;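 note: higher means more dye released from RNA so lower well fluorescence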
# T cell HTS: T cell immune modulators affecting CD8 T cell-vesicle binding. 2C CD8+ T cell-vesicle binding, flow cytometry; hits give low values. response (vesicle binding), % at 7 µM. 0.068% of 330,000 active;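 active = response, share of CD8 T cells binding vesicles, and their 90th percentile fluorescence all below set limits, cut at about 80% in these data, passing the limit was not always enough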;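 note: values below 100% mean blocked vesicle binding to the CD8+ T cells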
#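 incubation = binding step 1.5 h, 37 °C, antibody labelling 20 min, ice | test system = 2C mouse CD8+ T cells | read-out basis = percent CD8+ FL2 mean versus row control | controls = Peptide-free naked vesicles (low) and QL9 vesicles with 0.7% DMSO vehicle (high) | detection = flow cytometry of vesicle-bound cells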
# MPTP counter: membrane potential counter-screen of mitochondrial pore inhibitors. shares compounds with MPTP block. isolated mitochondria, Rhodamine 123 fluorescence. inhibition, % at 10 µM. 78% of 5,000 active. AID 624504; in the data active = inhibition above about 22%
# MPTP abs DR: MPTP inhibition, dose response swelling confirmation; shares compounds with MPTP block; isolated mitochondria swelling, absorbance; IC50, µM; 58% of 780 active; AID 651561; in the data active = IC50 below about 20 µM
# MPTP cs DR: active in counter-screen for permeability transition pore inhibitors; shares compounds with MPTP block; isolated mitochondria counterscreen, fluorescence read-out; 49% of 780 active; AID 651564; IC50, µM; in the data active = IC50 below about 80 µM
# A number is an active result; – = inactive; · = not tested or not shown; + = active, no number.
SMILES,V-ATPase pHluor,Granule exo inh,MPTP block,B2AR ag,rCAG binder,T cell HTS,MPTP counter,others
c1cc2c3c(cccc3c1)NC1(CCCCCC1)N2,–,–,–,–,–,–,·,
CN1C(=O)/C(=C/c2ccc(O)c([N+](=O)[O-])c2)N(C)C1=S,–,–,–,–,–,–,·,
COC(=O)[C@]12C[C@H](CC(=O)N3CCN(C(=O)C4CC4)CC3)C(=O)N(Cc3cccc4ccccc34)C1=C[C@H](C(C)(C)C)O[C@@H]2C,·,·,·,·,–,·,·,
O=C(/C=C(\Nc1cc(Cl)c(Cl)c(Cl)c1)c1ccccc1)c1ccccc1,·,·,·,·,–,·,·,
CCOC(=O)CC[C@@H]1CC[C@]2(CCCN(C(=O)C3CCCC3)C2)O1,·,·,·,·,–,·,·,
O=[N+]([O-])c1ccc(-c2nc3ccc([N+](=O)[O-])cc3[nH]2)cc1,–,–,105,–,–,–,92,
O=C(NCCCCCCNC(=O)c1ccc(Br)s1)c1ccc(Br)s1,–,–,54,–,–,–,36,
Cc1c(C(=O)N/N=C/c2ccc(N(C)C)cc2)[nH]c2ccc(Cl)cc12,–,–,80.2,–,–,–,74.3,
Nc1ncnc2c1ncn2[C@@H]1O[C@H](C(=O)N[C@@H](CCc2ccccc2)C(=O)N2CCN(CC(=O)N3CCCC3)CC2)[C@@H](O)[C@H]1O,·,·,·,·,–,·,·,
CNC(=O)C1=C(C)n2c(nc3ccccc32)NC1c1ccc(OC)cc1 (configuration not stated),–,–,–,–,–,–,·,
CC(C)(C)c1ccc(OCC(=O)Nc2ccncc2)cc1,–,–,104.9,–,–,–,73.9,
Cn1nnnc1SC1CC(=O)N(c2ccccc2)C1=O (configuration not stated),–,–,–,–,–,–,·,
O=C(NCCCc1ccccc1)OC1CC2CC1[C@H]1CCCCN1C2 (some centres not stated),·,·,·,·,–,·,·,
Cc1cc2oc3ccc(NCCCn4ccnc4)cc3c(=O)c2cc1C,–,–,58,–,–,–,–,
COc1ccccc1CNc1ccc2c(c1)OC[C@H](CC(C)C)NS2(=O)=O,·,·,·,·,–,·,·,
Cc1ncc(CO)c(/C=N/NC(=S)Nc2ccc(Cl)c(Cl)c2)c1O,–,–,87,–,–,–,70,
CCCC[C@H]1C2CC(OC(=O)Nc3cccc(Cl)c3)C(C2)[C@H]2CCCCN21 (some centres not stated),·,·,·,·,–,·,·,
Cc1ccc(NC(=O)Cc2ccccc2Cl)cc1S(=O)(=O)N(C)C,–,–,–,–,–,–,·,
COc1ccc([N+](=O)[O-])cc1NC(=O)Nc1cccc(Cl)c1,–,–,107,–,–,–,67,
Cc1ccc(NC(=O)CNc2ccc(Cl)c(Cl)c2)cc1S(=O)(=O)N(C)C,–,–,96,–,–,–,94,
COC(=O)[C@]1(CNC(=O)NCCc2ccc(OC)c(OC)c2)CC(=O)N(C)[C@@H]1c1ccccc1,·,·,·,·,–,·,·,
CCN1CCN(CC(=O)n2c3c(c4ccccc42)CC(C)CC3)CC1 (configuration not stated),–,–,78,–,–,–,–,MPTP abs DR=8.7;MPTP cs DR=–
COc1ccc(/C=C2\CCc3ccccc3C2=O)cc1OC,–,–,–,–,–,–,·,
CC1CC1C(=O)N1CCN(S(=O)(=O)c2cc(C(F)(F)F)cc(C(F)(F)F)c2)CC1 (configuration not stated),–,–,101,–,–,–,102,
C[C@H]1CCC/C=C/C(=O)c2c(cc(O)c(Cl)c2O)CC(=O)O1,·,·,·,·,–,·,·,
SMILES,V-ATPase pHluor,Granule exo inh,MPTP block,B2AR ag,rCAG binder,T cell HTS,MPTP counter,others
Cc1cc(/C=N/n2cnnc2)c(C)n1-c1ccc(OCc2ccc(F)cc2)cc1,–,–,99,–,–,–,93,
CC(C)Cn1c(/C=N/Nc2nc3ccccc3[nH]2)nc2ccccc21,–,–,100,–,–,·,74,
Fc1ccc(NC(=S)Nc2cc(Cl)ccc2Cl)cc1,–,–,58,–,–,–,78,
O=C(Nc1cccc(Cl)c1)c1cccc(Oc2ccc([N+](=O)[O-])cc2Cl)c1,–,–,86,–,–,–,97,
O=C(NCc1ccccc1Cl)C1CCCN(c2nc3ccccc3o2)C1 (configuration not stated),·,·,·,·,–,·,·,
CC(C)Cc1nc2oc3c(NCCCN4CCOCC4)ncnc3c2c2c1CCC2,–,–,–,–,–,–,·,
Cc1ccc(S(=O)(=O)NC(=O)c2cc(C)n(-c3ccc(N(C)C)cc3)c2C)cc1,–,–,84.6,–,–,–,91.0,
O=C(Nc1cccc(Cl)c1)ON=C1c2ccccc2-c2ccccc21,–,–,86.2,–,–,–,86.7,
COc1ccccc1-[n+]1c(C)cc(/C=C2\Sc3ccccc3N2C)cc1C,–,–,104.4,–,–,–,102.0,
Cc1cccc(-c2nnc(SCc3cc(=O)[nH]c4ccccc34)n2C)c1,–,–,–,–,–,–,·,
COc1cccc(NC(=O)Nc2cc(Cl)ccc2C)c1,–,–,91.9,–,–,–,82.3,
COc1ccc(NS(=O)(=O)c2ccc3oc4ccccc4c3c2)cn1,–,–,60.4,–,–,–,64.3,
COc1ccc(C)c2sc(N(CCCN(C)C)C(=O)CS(=O)(=O)c3ccc(F)cc3)nc12,–,–,85,–,–,–,–,MPTP abs DR=5.7;MPTP cs DR=–
O=C(Nc1nc2ccc(F)cc2s1)C1CCN(S(=O)(=O)c2cc([N+](=O)[O-])ccc2Cl)CC1,–,–,96,–,–,–,84,
COC(=O)[C@H](C(C)C)N1Cc2nnn(CC3CCCCC3)c2-c2cc(F)ccc2S1(=O)=O,·,·,·,·,–,·,·,
O=c1cc(C(F)(F)F)[nH]c2ccc(OC(F)(F)F)cc12,–,–,64,–,–,–,85,
O=[N+]([O-])c1cc(-c2ccccc2)cc([N+](=O)[O-])c1O,–,–,77.7,–,–,·,89.1,
CN(Cc1ccccc1)S(=O)(=O)c1nnc(NC(=O)c2ccc(F)cc2)s1,–,–,–,–,–,–,·,
CC1CCC(=C(C#N)C(=O)Nc2cccc(Cl)c2)CC1 (configuration not stated),–,–,86.5,–,–,–,84.4,
CCOc1ccc(S(=O)(=O)N(C)c2ccc(OCC(=O)Nc3nc4ccccc4s3)cc2)cc1,–,–,95.7,–,–,–,79.9,
COc1cccc(NC(=O)Nc2ccc3c(c2)nc(C)n3C)c1,–,–,–,–,–,–,·,
COC1=C(N)C(=O)c2nc(C)ccc2C1=O,–,–,–,–,–,·,·,
COc1ccc(-c2cccc3c4c([nH]c23)[C@@H]2C[C@H]3[C@@H](C(=O)N2CC4)[C@H](C)ON3C)cc1,·,·,·,·,–,·,·,
COc1ccc(C(=O)CNc2ccccc2CO)cc1,–,–,–,–,–,–,·,
CCCSc1nsc(NC(=O)CC)n1,–,–,–,–,–,–,·,
CSc1cccc(NC(=O)/C=C/c2ccccc2)c1,–,–,52,–,–,–,53,
